# S100A4 MyoIIA: inhibitors of human S100A4 binding to myosin IIA peptide; inhibition, % at 10.7 µM; AID 652163; P26447; S100A4/TAMRA-MyoIIA peptide fluorescence polarization; actives 0.14% (n = 360,000);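 active means mean inhibition of at least 70% across replicates, with every replicate also reaching that level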
# Target sequence (P26447 whole entry, looked up): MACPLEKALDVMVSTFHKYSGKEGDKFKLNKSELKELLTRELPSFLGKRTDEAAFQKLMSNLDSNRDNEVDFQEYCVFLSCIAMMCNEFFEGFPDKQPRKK
#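 Material: S100A4 monomer protein / Buffer or medium: 50 mM HEPES pH 7.2, 10 mM CaCl2, 100 mM KCl / Times: 5 min incubation before reading / Benchmarks: neutral control DMSO, positive control TFP / Reagent: labelled myosin peptide probe, 5 nM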
# FGF22 binding: binders of recombinant human FGF22 by thermal shift. SYPRO orange fluorescence; percent of sucrose octasulfate shift, DMSO zero. activity (Tm shift, normalised), % at 9.99 µM. actives 1.5% (n = 340,000). Q9HCT0. AID 651658;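 active means mean Tm shift, scaled 0 neutral to 100 positive control, at about 1.3% or above, every replicate too, limit read from the data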
# Target sequence (Q9HCT0 whole entry, looked up): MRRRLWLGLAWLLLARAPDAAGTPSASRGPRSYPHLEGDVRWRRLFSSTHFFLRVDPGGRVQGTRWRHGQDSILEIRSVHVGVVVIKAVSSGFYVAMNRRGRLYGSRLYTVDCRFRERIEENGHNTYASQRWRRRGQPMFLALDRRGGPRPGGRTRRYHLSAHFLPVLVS
# E-sel inducer: induces E-selectin expression in human endothelial cells; HUVEC E-selectin immunofluorescence imaging; normalized: neutral wells 0, TNF-alpha wells 100; actives 0.37% (n = 260,000); P16581; AID 686992; activation, % at 7.58 µM;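 active means mean E-selectin-positive cell signal at least 10% of the positive control, reached in at least 60% of replicates, without over 20% cell loss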
#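 Test system: HUVEC; input: 3,000 HUVEC/well; measured by: immunofluorescence imaging; read-out: % PE-positive cells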
# CFTR F508del cor: CFTR F508del correction in bronchial cells | AID 720511 | activity (quench increase), % at 7.58 µM | CFBE cells, YFP halide quenching; stimulated with forskolin plus potentiator P3; % fluorescence drop versus neutral controls | actives 0.36% (n = 350,000);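 active means mean added fluorescence quench of at least 8% versus neutral control, with both replicates also reaching 8%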;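 further: cells transiently co-express mutant CFTR-F508del with the halide-sensitive YFP; corrector assay measuring rescue of mutant channel to the surface after 24 h compound exposure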
# HIV Env fusion: HIV envelope-mediated fusion inhibition | inhibition, % at 12.3 µM | AID 651610 | HeLa-JRFL Env/CEM21 cell fusion, luciferase | actives 1.1% (n = 360,000);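 active means mean replicate inhibition score of at least 50 and every replicate individually at or above 50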;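 further: 0% = plate neutral controls and 100% = maraviroc near 300 nM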
# Starred values were filed as active, the others as inactive; i = inactive; nt = no result given; [ ] = remark or other dose. Hits are enriched below; roughly 2.7% of the tested compounds scored in any of these assays.
SMILES,S100A4 MyoIIA,FGF22 binding,E-sel inducer,CFTR F508del cor,HIV Env fusion
O=C(c1ccccc1)c1sc(N2CCOCC2)nc1-c1ccccc1,0,44*,nt,-3,-4
COc1ccc(C(=O)Nc2ccc(C(F)(F)F)n(C)c2=O)cc1,0,44*,nt,-1,-25
O=C(O)Cn1cnc2sc3c(c2c1=O)CCCC3,-4,0,nt,-2,-4
CCCNC(=O)N1C[C@@H](O)COC[C@H]2O[C@H](CC(=O)N[C@@H]3CCN(Cc4ccccc4)C3)CC[C@@H]21,-27,0,0,0,-13[16.7 µM]
O=C(O)CC1=C(Nc2ccccc2)C(=O)N(c2ccccc2)C1c1ccc(F)cc1 (configuration not stated),-9,43*,nt,2,-33
C[C@@H]1CN([C@H](C)CO)C(=O)c2cc(NS(=O)(=O)c3ccc(Cl)cc3)ccc2O[C@@H](C)CCCCO[C@H]1CN(C)Cc1ccc(Cl)c(Cl)c1,102*,-1,0,-2,-12[16.7 µM]
CCOC(=O)[C@]12CCC=C1N(Cc1ccc(Cl)cc1Cl)C(=O)[C@H](CC(=O)NCc1cccc(C(F)(F)F)c1)C2,-2,1.4*,nt,5,16
COCCNc1nc(NCc2ccc(C)cc2C)c2sccc2n1,-12,0,0,2,-13
C[C@@H]1CN([C@H](C)CO)C(=O)Cc2cc(NC(=O)CCCCCC(=O)Nc3ccccc3N)ccc2O[C@@H]1CN(C)Cc1ccc(Oc2ccccc2)cc1,3,0,nt,0,56*[16.7 µM]
C[C@H](CO)N1C[C@H](C)[C@@H](CN(C)Cc2ccc(Oc3ccccc3)cc2)Oc2ccc(NC(=O)CCCN(C)C)cc2C1=O,-5,1.2*,-1,0,-8[16.7 µM]
CC(C)NC(=O)Nc1ccc2c(c1)C(=O)N([C@@H](C)CO)C[C@H](C)[C@H](CN(C)C(=O)Nc1cccc3ccccc13)O2,0,0,nt,0,-4[16.7 µM]
CCOC(=O)C1=C[C@@H](C(C)(C)C)N(S(=O)(=O)c2ccc([N+](=O)[O-])cc2)[C@H]1c1cccc(Cl)c1,0,0,0,6,71*
CN1CCN(C(=O)C[C@@H]2CC[C@H](NC(=O)c3ccc4c(c3)OCO4)[C@H](CO)O2)CC1,0,0,0,-3,8[16.7 µM]
Cc1cccc(N2CCN(C(=O)c3c(-c4ccccc4)noc3C)CC2)c1C,-10,0,1,15*,nt
CC(C)CNC(=S)N1CCN(Cc2ccc3c(c2)OCO3)CC1,3,0,nt,0,1
Cc1ccc(S(=O)(=O)Nc2ccc3c(c2)C(=O)N([C@H](C)CO)C[C@H](C)[C@H](CN(C)C(=O)CCCN(C)C)OCCCC[C@H](C)O3)cc1,-8,0,nt,-4,9[16.7 µM]
N#Cc1cnn(-c2cccc(Cl)c2)c1N,6,43*,nt,-2,-20
CNC[C@@H]1Oc2cc(C#CC3CCCCC3)ccc2S(=O)(=O)N([C@H](C)CO)C[C@H]1C,nt,nt,-2,-4,-11[16.7 µM]
C=C(C)c1cccc(C(C)(C)NC(=O)Nc2ccc(Cl)cn2)c1,nt,nt,nt,nt,65*
CCOc1ccccc1CNC(c1ccccc1)c1ccccc1,-1,0,0,1,43
O=C1CN(S(=O)(=O)Cc2ccccc2)C[C@@H]2[C@H](c3ccc(C#Cc4cccc(F)c4)cc3)[C@@H](CO)N12,-9,nt,0,1,nt
COc1cccc(-c2ccc(C3[C@@H]4CN(C(=O)C5CC5)C[C@H]3N4)cc2)c1 (some centres not stated),-8,nt,1,4,nt
C[C@H]1CCCCO[C@H](CN(C)S(=O)(=O)c2cccs2)[C@@H](C)CN([C@@H](C)CO)C(=O)c2cc(NS(=O)(=O)c3ccc(Cl)cc3)ccc2O1,4,-1,nt,2,5[16.7 µM]
COCC(=O)Nc1ccc2c(c1)[C@H]1C[C@H](CC(=O)NC3CCCC3)O[C@H](CO)[C@H]1O2,-10,0,0,-2,-9[16.7 µM]
Cc1ccc(S(=O)(=O)N2CCN(C(=O)N(c3ccccc3)c3ccccc3)CC2)cc1,nt,nt,nt,nt,25
SMILES,S100A4 MyoIIA,FGF22 binding,E-sel inducer,CFTR F508del cor,HIV Env fusion
Cc1ccc(SCCSc2nc(N)cc(=O)[nH]2)cc1,-1,0,0,2,35
C[C@H](CO)N1C[C@H](C)[C@@H](CN(C)Cc2ccccc2)Oc2cc(/C=C/c3ccccc3)ccc2S1(=O)=O,3,0,0,1,nt
CC(C)c1ccc(OCc2cccc(C(=O)N/N=C/c3cccnc3)c2)cc1,4,28*,nt,-2,nt
CCOC(=O)c1sc(=NC(=O)c2ccc(C)c(C)c2)n(C)c1C,-2,43*,nt,-2,-25
Cc1ccc(NC(=O)CN2C(=O)N/C(=C/c3cc(C)n(-c4cccc(C(=O)O)c4)c3C)C2=O)cc1,-7,44*,nt,1,18
COC(=O)c1ccc(CN2CC(=O)N3[C@H](CO)[C@H](c4ccc(-c5ccccc5F)cc4)[C@@H]3C2)cc1,-6,nt,0,2,nt
C[C@H](CO)N1C[C@H](C)[C@@H](CN(C)Cc2ccc(Cl)c(Cl)c2)Oc2ccc(N(C)C)cc2C1=O,-5,0,nt,-3,58*[16.7 µM]
CCOC(=O)COc1ccc2c(C#N)c3ccccn3c2c1,-1,0,1,-2,-1
CN1C(=CC=C2C=C(I)C(=O)C(I)=C2)C(C)(C)c2ccccc21,-1,0,163*,9.6*,-9
CCC(=O)N1[C@@H](CO)[C@@H](c2ccccc2)C12CN(Cc1ccccc1Cl)C2,-3,0,0,-1,nt
CC(C)CC#Cc1ccc2c(c1)O[C@@H](CN(C)C(=O)c1cnccn1)[C@H](C)CN([C@H](C)CO)S2(=O)=O,nt,nt,0,1,nt
Cc1cccc(C)c1NC(=O)CCCSc1nnc(-c2ccc(F)cc2)n1-c1ccccc1,-2,0,2,nt,14
CCOC(=O)c1c(/N=C/C2=C(O)CC(C)(C)CC2=O)sc2c1CCCC2,-6,0,0,6,6
Cc1noc(C)c1COc1ccc(C(=O)OCC(=O)NCCN2C(=O)CSC2=O)cc1,0,44*,0,-4,5
Cc1cc(C)n(-c2ccc(C(=O)Nc3cccnc3Cl)cc2)n1,-33,43*,0,-2,-6
C[C@@H]1CN([C@H](C)CO)C(=O)Cc2cc(NS(=O)(=O)c3ccc(Cl)cc3)ccc2O[C@H]1CN(C)C(=O)NC1CCCCC1,-4,0,3,0,nt
O=C(N[C@H]1CC[C@H](CCNS(=O)(=O)c2ccccc2Cl)O[C@@H]1CO)c1ccccc1,-6,0,1,0,16[16.7 µM]
Cn1cc(C(=O)OCC2CCN(CCNS(C)(=O)=O)CC2)c2ccccc21,1,0,1,16*,-22

# Compound activity (PubChem BioAssay)
